Assay results published in ChEMBL document CHEMBL1125879, “Synthesis and antimalarial activity of 2-aziridinyl- and 2,3-bis(aziridinyl)-1,4-naphthoquinonyl sulfonate and acylate derivatives” (J Med Chem, 1991).

test: In vitro antimalarial activity against human malaria parasite, P falciparum (Vietnam Smith strain); assay type: functional, Plasmodium falciparum
How it was run: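 P. falciparum in infected erythrocytes, semisynchronized cultures, initial parasitemia 1-3%, in RPMI 1640 with 25 mM HEPES, bicarbonate, 5% pooled calf serum; agents from 10^-2 M DMSO stocks at various concentrations, 48 h exposure with 1 μCi [3H]hypoxanthine per well throughout. Filter-harvested, scintillation counted. IC50 = 50% drop in incorporation vs drug-free controls, graphic extrapolation, mean of 2-4 observations.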

SMILES	IC50 [nM]
O=C(Oc1cccc2c1C(=O)C(N1CC1)=C(N1CC1)C2=O)c1cccs1	2600
O=C(Oc1cccc2c1C(=O)C=C(N1CC1)C2=O)c1ccccc1	450
O=C(Oc1cccc2c1C(=O)C(N1CC1)=C(N1CC1)C2=O)c1ccco1	4600
O=C(Oc1cccc2c1C(=O)C(N1CC1)=C(N1CC1)C2=O)c1ccc(Cl)cc1	1700
CCc1ccc(S(=O)(=O)Oc2cccc3c2C(=O)C(N2CC2)=C(N2CC2)C3=O)cc1	4000
O=C1C(NCCCl)=CC(=O)c2c(OS(=O)(=O)Cc3ccccc3)cccc21	6500
COc1cc(C(=O)Oc2cccc3c2C(=O)C=C(N2CC2)C3=O)cc(OC)c1OC	160
O=C1C(N2CC2)=C(N2CC2)C(=O)c2c(O)cccc21	1600
O=C1C=C(O)C(=O)c2ccccc21 [LAWSONE]	100000
O=C1/C(=N/CCCl)C=C(O)c2c(O)cccc21	4300
CC1=CC(=O)c2ccccc2C1=O [MENADIONE]	3400
COc1ccc(S(=O)(=O)Oc2cccc3c2C(=O)C=C(N2CC2)C3=O)cc1	160
CC(C)c1cc(C(C)C)c(S(=O)(=O)Oc2cccc3c2C(=O)C=C(N2CC2)C3=O)c(C(C)C)c1	280
O=C1C(N2CC2)=CC(=O)c2c(OS(=O)(=O)/C=C/c3ccccc3)cccc21	170
O=C1C(N2CC2)=CC(=O)c2c(OS(=O)(=O)c3cccs3)cccc21	470
O=C(Oc1cccc2c1C(=O)C(N1CC1)=C(N1CC1)C2=O)c1cc(Cl)sc1Cl	3900
O=C1C(N2CC2)=C(N2CC2)C(=O)c2c(OS(=O)(=O)CCCCl)cccc21	3000
O=C1C(N2CC2)=CC(=O)c2c(OS(=O)(=O)c3ccccc3)cccc21	230
O=C(Oc1cccc2c1C(=O)C=C(N1CC1)C2=O)c1ccc(Cl)cc1	530
O=C1C(N2CC2)=C(N2CC2)C(=O)c2c(OS(=O)(=O)c3ccc([N+](=O)[O-])cc3)cccc21	7600
C/N=C1\C=C(O)c2c(O)cccc2C1=O	3700
O=C1C(N2CC2)=C(N2CC2)C(=O)c2c(OS(=O)(=O)Cc3ccccc3)cccc21	2400

SMILES	IC50 [nM]
CC(C)c1cc(C(C)C)c(S(=O)(=O)Oc2cccc3c2C(=O)C(N2CC2)=C(N2CC2)C3=O)c(C(C)C)c1	3000
CCCCCCCCCCCCCCCCS(=O)(=O)Oc1cccc2c1C(=O)C(N1CC1)=C(N1CC1)C2=O	20000
COc1ccc(C(=O)Oc2cccc3c2C(=O)C(N2CC2)=C(N2CC2)C3=O)cc1	3700
CN(C)c1cccc2c(S(=O)(=O)Oc3cccc4c3C(=O)C(N3CC3)=C(N3CC3)C4=O)cccc12	3000
CC(C)(C)c1ccc(S(=O)(=O)Oc2cccc3c2C(=O)C=C(N2CC2)C3=O)cc1	24
O=C(Oc1cccc2c1C(=O)C=C(N1CC1)C2=O)c1ccco1	490
O=C1C(N2CC2)=CC(=O)c2c(O)cccc21	88
Cc1ccc(S(=O)(=O)Oc2cccc3c2C(=O)C(N2CC2)=C(N2CC2)C3=O)cc1	4600
O=C(Oc1cccc2c1C(=O)C(N1CC1)=C(N1CC1)C2=O)c1ccc(F)cc1	4400
O=C1C(N2CC2)=CC(=O)c2c(OS(=O)(=O)c3cccc4cccnc34)cccc21	430
O=C1C=CC(=O)c2c(O)cccc21 [JUGLONE]	3700
O=C1C(N2CC2)=C(N2CC2)C(=O)c2c(OS(=O)(=O)c3ccccc3)cccc21	5800
O=C1C(N2CC2)=C(N2CC2)C(=O)c2c(OS(=O)(=O)c3ccc(Cl)cc3)cccc21	3200
Cc1ccc(C(=O)Oc2cccc3c2C(=O)C(N2CC2)=C(N2CC2)C3=O)cc1	4400
O=C(Oc1cccc2c1C(=O)C=C(N1CC1)C2=O)c1cccs1	470
Cc1ccc(C(=O)Oc2cccc3c2C(=O)C=C(N2CC2)C3=O)cc1	620
O=C1C(N2CC2)=C(N2CC2)C(=O)c2c(OS(=O)(=O)c3ccc([N+](=O)[O-])c([N+](=O)[O-])c3)cccc21	2400
O=C1C(N2CC2)=C(N2CC2)C(=O)c2c(OC(=O)C34CC5CC(CC(C5)C3)C4)cccc21	5400
COc1cc(C(=O)Oc2cccc3c2C(=O)C(N2CC2)=C(N2CC2)C3=O)cc(OC)c1OC	3400
CS(=O)(=O)Oc1cccc2c1C(=O)C(N1CC1)=C(N1CC1)C2=O	3200
CN(C)C1=CC(=O)c2c(O)cccc2C1=O	1600
O=C1C(N2CC2)=CC(=O)c2c(OS(=O)(=O)c3ccc(F)cc3)cccc21	140

SMILES	IC50 [nM]
CC1(C)C2CCC1(CS(=O)(=O)Oc1cccc3c1C(=O)C(N1CC1)=C(N1CC1)C3=O)C(=O)C2 (centres undefined)	6000
CCc1ccc(S(=O)(=O)Oc2cccc3c2C(=O)C=C(N2CC2)C3=O)cc1	96
CS(=O)(=O)Oc1cccc2c1C(=O)C=C(NCCCl)C2=O	8500
O=C1C(N2CC2)=CC(=O)c2c(OS(=O)(=O)c3cccc4ccccc34)cccc21	130
CC1=C(N2CC2)C(=O)c2c(OS(=O)(=O)c3ccc(C(C)(C)C)cc3)cccc2C1=O	3600
CN(C)c1cccc2c(S(=O)(=O)Oc3cccc4c3C(=O)C=C(N3CC3)C4=O)cccc12	290
O=C1C(N2CC2)=C(N2CC2)C(=O)c2c(OS(=O)(=O)c3ccc(Br)cc3)cccc21	3700
O=C1C(N2CC2)=C(N2CC2)C(=O)c2c(OS(=O)(=O)/C=C/c3ccccc3)cccc21	5800
CC1=C(N2CC2)C(=O)c2c(O)cccc2C1=O	1500
Cc1cc(C)c(S(=O)(=O)Oc2cccc3c2C(=O)C(N2CC2)=C(N2CC2)C3=O)c(C)c1	3900
O=C(Oc1cccc2c1C(=O)C(N1CC1)=C(N1CC1)C2=O)c1ccccc1	2600
O=C1C(N2CC2)=CC(=O)c2c(OS(=O)(=O)c3ccc(I)cc3)cccc21	330
COc1ccc(C(=O)Oc2cccc3c2C(=O)C=C(N2CC2)C3=O)cc1	540
CN(C)c1cccc2c(S(=O)(=O)Oc3cccc4c3C(=O)C=C(NCCCl)C4=O)cccc12	2900
O=C(Oc1cccc2c1C(=O)C=C(N1CC1)C2=O)c1ccc(F)cc1	490
CN(C)S(=O)(=O)Oc1cccc2c1C(=O)C=C(NCCCl)C2=O	2200
O=C1C(N2CC2)=C(N2CC2)C(=O)c2c(OS(=O)(=O)c3ccc(I)cc3)cccc21	4100
CC1=CC(=O)c2c(O)cccc2C1=O [PLUMBAGIN]	2400
Cc1ccc(S(=O)(=O)Oc2cccc3c2C(=O)C=C(N2CC2)C3=O)cc1	200
O=C1C(N2CC2)=C(N2CC2)C(=O)c2c(OS(=O)(=O)c3cccc4ccccc34)cccc21	3400
